From ChEMBL document CHEMBL1124252, “Structure-activity relationships in 1,4-benzodioxan-related compounds. Investigation on the role of the dehydrodioxane ring on alpha 1-adrenoreceptor blocking activity” (J Med Chem, 1988)

Columns and labels:
[1] = target: T1, Adrenergic receptor alpha-2 (Rattus norvegicus, UniProt P22086+P19328+P22909); experiment: Alpha-2 adrenergic receptor blocking activity against clonidine-induced depression of the twitch response in prostatic portion of rat vas deferens; format: tissue-based
T1 sequence (P22086 whole entry): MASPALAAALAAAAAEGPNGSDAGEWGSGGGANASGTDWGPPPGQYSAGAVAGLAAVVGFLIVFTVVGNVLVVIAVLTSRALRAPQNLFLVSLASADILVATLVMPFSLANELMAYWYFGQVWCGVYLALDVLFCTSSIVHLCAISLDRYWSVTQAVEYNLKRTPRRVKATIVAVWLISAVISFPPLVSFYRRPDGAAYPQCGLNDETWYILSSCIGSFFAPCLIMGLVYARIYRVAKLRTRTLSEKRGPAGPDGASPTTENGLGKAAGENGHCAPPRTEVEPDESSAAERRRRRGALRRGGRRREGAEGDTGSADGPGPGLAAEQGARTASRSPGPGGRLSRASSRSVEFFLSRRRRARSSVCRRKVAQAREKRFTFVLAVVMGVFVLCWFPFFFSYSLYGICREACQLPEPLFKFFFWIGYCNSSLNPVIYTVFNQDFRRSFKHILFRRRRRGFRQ
T1 sequence (P19328 whole entry): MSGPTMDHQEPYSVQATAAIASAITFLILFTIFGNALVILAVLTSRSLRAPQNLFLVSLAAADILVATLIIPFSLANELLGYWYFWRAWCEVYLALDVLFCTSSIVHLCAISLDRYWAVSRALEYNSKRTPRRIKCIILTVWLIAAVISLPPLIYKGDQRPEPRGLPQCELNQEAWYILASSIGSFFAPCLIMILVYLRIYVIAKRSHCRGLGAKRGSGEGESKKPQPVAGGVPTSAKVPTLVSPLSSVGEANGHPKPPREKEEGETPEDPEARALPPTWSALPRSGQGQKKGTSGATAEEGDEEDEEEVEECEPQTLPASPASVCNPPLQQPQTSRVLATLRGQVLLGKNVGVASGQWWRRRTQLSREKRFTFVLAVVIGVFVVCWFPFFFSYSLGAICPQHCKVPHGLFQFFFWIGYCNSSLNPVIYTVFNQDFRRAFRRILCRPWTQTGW
T1 sequence (P22909 whole entry): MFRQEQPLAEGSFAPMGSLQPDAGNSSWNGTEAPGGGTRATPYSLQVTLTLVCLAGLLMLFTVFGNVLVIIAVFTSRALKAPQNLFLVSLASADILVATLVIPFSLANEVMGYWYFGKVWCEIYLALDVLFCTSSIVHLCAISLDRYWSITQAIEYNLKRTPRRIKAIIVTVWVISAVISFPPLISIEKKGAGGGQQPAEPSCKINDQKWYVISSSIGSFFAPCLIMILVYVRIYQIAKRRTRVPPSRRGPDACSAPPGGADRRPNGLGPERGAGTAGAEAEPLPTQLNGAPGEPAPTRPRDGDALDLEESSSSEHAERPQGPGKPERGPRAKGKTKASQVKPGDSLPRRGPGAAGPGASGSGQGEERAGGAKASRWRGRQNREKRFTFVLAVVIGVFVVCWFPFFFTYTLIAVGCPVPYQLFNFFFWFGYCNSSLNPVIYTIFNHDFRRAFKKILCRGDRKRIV
Method in brief: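 Prostatic halves (12 mm) from male albino rat vas deferens, Krebs with propranolol 1 μM and cocaine 10 μM, 0.5–0.8 g tension, field-stimulated at 0.1 Hz, 3-ms pulses, 10-35 V. After ≥1 h equilibration, cumulative clonidine curves on twitch inhibition before and after 30 min antagonist. Dose ratios taken at 50% twitch inhibition; pA2 via Schild plot, slope constrained to -1.0.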

[2] = target: Adrenergic receptor alpha (Rattus norvegicus) (UniProt P15823+P23944+P43140+P22086+P19328+P22909); experiment: The alpha-1/alpha-2 selectivity ratio is the antilog of the difference between pA2 values at alpha-1 and alpha-2 adrenoceptors
[3] = target: T2, Adrenergic receptor alpha-1 (Rattus norvegicus, UniProt P15823+P23944+P43140); experiment: Alpha-1-Adrenoceptor blocking activity against norepinephrine-induced contraction in epididymal portion of rat vas deferens; format: functional, tissue-based
T2 sequence (P15823 whole entry): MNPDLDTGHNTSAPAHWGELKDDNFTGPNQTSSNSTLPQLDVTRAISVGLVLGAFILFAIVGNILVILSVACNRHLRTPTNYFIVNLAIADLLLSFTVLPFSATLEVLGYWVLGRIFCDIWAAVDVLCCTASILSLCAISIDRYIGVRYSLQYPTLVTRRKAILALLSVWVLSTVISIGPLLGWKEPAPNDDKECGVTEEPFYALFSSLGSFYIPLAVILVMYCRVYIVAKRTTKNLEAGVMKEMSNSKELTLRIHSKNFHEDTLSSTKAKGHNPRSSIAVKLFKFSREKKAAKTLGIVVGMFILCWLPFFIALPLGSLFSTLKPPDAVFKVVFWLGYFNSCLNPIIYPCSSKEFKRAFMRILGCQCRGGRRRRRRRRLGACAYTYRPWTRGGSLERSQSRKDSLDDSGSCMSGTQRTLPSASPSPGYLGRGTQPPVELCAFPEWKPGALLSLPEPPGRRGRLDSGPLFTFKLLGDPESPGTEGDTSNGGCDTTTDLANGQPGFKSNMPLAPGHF
T2 sequence (P23944 whole entry): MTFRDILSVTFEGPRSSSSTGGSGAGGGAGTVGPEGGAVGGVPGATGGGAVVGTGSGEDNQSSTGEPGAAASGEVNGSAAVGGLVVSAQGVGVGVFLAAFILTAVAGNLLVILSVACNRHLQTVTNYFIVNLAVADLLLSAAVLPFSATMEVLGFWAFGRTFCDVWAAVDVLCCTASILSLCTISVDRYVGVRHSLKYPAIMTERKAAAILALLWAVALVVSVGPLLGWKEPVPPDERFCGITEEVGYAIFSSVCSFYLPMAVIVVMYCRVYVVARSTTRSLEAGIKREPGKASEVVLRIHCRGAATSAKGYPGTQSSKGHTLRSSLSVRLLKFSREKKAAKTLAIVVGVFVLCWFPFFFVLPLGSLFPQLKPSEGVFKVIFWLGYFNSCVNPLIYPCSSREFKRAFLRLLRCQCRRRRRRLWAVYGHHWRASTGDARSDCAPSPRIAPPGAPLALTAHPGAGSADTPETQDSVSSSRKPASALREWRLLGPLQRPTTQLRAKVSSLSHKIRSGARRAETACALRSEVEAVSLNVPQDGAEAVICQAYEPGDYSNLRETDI
T2 sequence (P43140 whole entry): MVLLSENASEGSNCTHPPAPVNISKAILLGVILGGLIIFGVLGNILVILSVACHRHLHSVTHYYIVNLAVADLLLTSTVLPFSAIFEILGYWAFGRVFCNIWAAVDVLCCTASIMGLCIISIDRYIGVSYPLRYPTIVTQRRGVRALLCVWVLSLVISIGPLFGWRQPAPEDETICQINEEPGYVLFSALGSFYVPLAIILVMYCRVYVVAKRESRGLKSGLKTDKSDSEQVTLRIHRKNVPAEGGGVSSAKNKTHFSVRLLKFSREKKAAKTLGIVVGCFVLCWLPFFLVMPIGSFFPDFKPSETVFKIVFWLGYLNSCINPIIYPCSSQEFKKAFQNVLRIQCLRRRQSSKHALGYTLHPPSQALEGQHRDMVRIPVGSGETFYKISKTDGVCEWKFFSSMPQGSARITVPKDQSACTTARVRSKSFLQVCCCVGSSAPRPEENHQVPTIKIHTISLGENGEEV
Method in brief: (§1)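 Epididymal halves (14 mm) of vas deferens from male albino rats (175-200 g), Krebs with propranolol 1 μM and cocaine 10 μM, 0.4 g tension. Equilibrated ≥1 h; cumulative norepinephrine curves, first discarded, second control, third after 30 min antagonist. Time-control tissues run in parallel. pA2 from Schild plots constrained to slope -1.0, each concentration tested five times.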

[4] = target: T2, Adrenergic receptor alpha-1; experiment: Alpha-1 adrenergic receptor blocking activity against norepinephrine-induced contraction in epididymal portion of rat vas deferens; format: tissue-based; method in brief: as §1

Structure (SMILES)	pA2 [1]	Selectivity [2]	pA2 [3]	pA2 [4]
COc1cccc(OC)c1OCCNCc1cc2ccccc2[nH]1	6.04	4	6.6	
COc1cccc(OC)c1OCCNCc1cccc2ccccc12	6.41	8		7.33
COc1cccc(OC)c1OCCNC[C@@H]1CSc2ccccc2C1=O	6.53	229		8.89
COc1cccc(OC)c1OCCNC[C@@H]1COc2ccccc2C1	6.28	49		7.97
COc1cccc(OC)c1OCCNC[C@@H]1COc2ccccc2C1=O	6.52	257		8.93
COc1cccc(OC)c1OCCNC[C@@H]1COc2ccccc2[C@H]1O	6.09	17		7.33
COc1cccc(OC)c1OCCNC[C@@H]1CSc2ccccc2O1	6.15	469		9.05
COc1cccc(OC)c1OCCNC[C@@H]1CS(=O)(=O)c2ccccc2O1	5.8	6	6.6	
COc1cccc(OC)c1OCCNC[C@@H]1COc2ccccc2S1	6.09	71		7.94
COc1cccc(OC)c1OCCNCc1ccc2ccccc2c1	6.4	22		7.75
COc1cccc(OC)c1OCCNCC1COc2ccccc2O1 (stereo not given)	6.63	407		9.24
COc1cccc(OC)c1OCCNC[C@@H]1C[S@@+]([O-])c2ccccc2O1 (relative stereo)	6.24	30		7.71
COc1cccc(OC)c1OCCNC[C@@H]1COc2ccccc2[C@@H]1O	6.1	13		7.22
COc1cccc(OC)c1OCCNC[C@@H]1CCc2ccccc2O1	7.05	141	9.2	
COc1cccc(OC)c1OCCNC[C@@H]1C[S@+]([O-])c2ccccc2O1 (relative stereo)	6.24	20		7.54
